In brackets after ≈: the same amount, converted by molar mass.

This note sets out measurements from ChEMBL document CHEMBL1123468, “Synthesis and antiviral activity of (E)-5-(2-bromovinyl)uracil and (E)-5-(2-bromovinyl)uridine” (1986).

In one assay the test system is E6SM. Nature of the assay: The concentration required to reduce the cytopathogenicity of HSV-1 (KOS) in E6SM cell culture by 50% in presence of 0 ug/mL concentrations of benzylacyclouridine. It is filed as functional. The conditions noted are these: Homo sapiens. In outline:
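E6SM cells infected with HSV-1 (KOS), with 6-aminothymine or benzylacyclouridine added to the medium at the stated concentration. The value is the minimum concentration that reduces viral cytopathogenicity by 50%.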
(In general: Protection from cytopathic effect is a common read-out in antiviral testing.)

A further assay deals with M21. Nature of the assay: The compound was tested for its antiviral activity against HSV-1 (KOS) virus in M-21 (GM137) cell line,. Type of assay: functional. The conditions noted are these: Homo sapiens. In outline: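 Virus-induced cytopathogenicity in cell culture, scored microscopically. The value is the minimum concentration that cuts viral cytopathogenicity by 50%. Normal cell morphology was also checked microscopically at up to 400 μg/mL.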

As to `Oc1ncc(/C=C/Br)c(O)n1`, the MIC50 in the assay with E6SM is 4 µg/mL.

`O=c1[nH]c(=O)n([C@H]2C[C@H](O)[C@@H](CO)O2)cc1/C=C/Br` [BRIVUDINE]: in the assay on M21, the MIC50 came to 0.02 µg/mL (≈ 0.06 µM).
